# The source made the active and inactive calls. The calls are words filed in the database; no cut-off is given here.
# How the values were obtained:
# [1] = system: Mycobacterium tuberculosis; assay: Antimycobacterial activity against Mycobacterium tuberculosis H37Rv assessed as reduction in bacterial cell growth by measuring resazurin reduction incubated for 6 days by fluorescence microplate based assay; type: functional; conditions: time 6 day
# Staphylococcus aureus = assay: Antibiotic activity against Staphylococcus aureus SH1000 assessed as reduction in bacterial cell growth by measuring resazurin reduction incubated for 6 days by fluorescence microplate based assay; type: functional; conditions: SH1000, 144 h, time 6 day
# How it was run: (§1)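 E. coli BW25113, E. coli ΔtolC and S. aureus SH1000 were cultured and tested in cation-adjusted Mueller Hinton II broth. Viability was read by adding resazurin and measuring resorufin fluorescence at Ex 530 nm / Em 590 nm.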
# Mycobacterium avium = assay: Antibiotic activity against Mycobacterium avium TMC 724, ATCC-25291 assessed as reduction in bacterial cell growth by measuring resazurin reduction incubated for 6 days by fluorescence microplate based assay; type: functional; conditions: TMC 724, ATCC-25291, 144 h, time 6 day
# Mycobacterium marinum [2] = assay: In vivo antimycobacterial efficacy in Mycobacterium marinum expressing Wasabi infected zebrafish larvae assessed as prolongation of survival at 9.6 uM treated for 4 days after 1 day post infection; type: functional, organism-based; conditions: time 4.0 day
# How it was run: (§2)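 Golden mutant or Tg(mpeg1:mCherry) zebrafish embryos were dechorionated and anaesthetised in 0.016% tricaine. At 30 hpf, 2–3 nL containing about 200–250 cfu of Wasabi-expressing M. marinum M (pTEC15) was injected into the caudal vein. The inoculum was confirmed by plating on 7H10. Embryos were kept in E3 at 28.5 °C, 12 per well, to follow infection and survival.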
# [3] = system: Mycobacterium tuberculosis; assay: Inhibition of Ndh2 in Mycobacterium tuberculosis assessed as increase in NADH/NAD+ ratio at 600 nM measured after 24 hrs
# How it was run: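 Mid-log H37Rv diluted to OD600 0.3 and exposed to compound at 37°C for 2 and 24 h. Pellets extracted in 0.2 M HCl (NAD⁺) or 0.2 M NaOH (NADH), bead-milled, heated 55°C 10 min, neutralised. NAD/NADH-Glo luminescence read against an NADH standard curve, corrected for OD600. Three independent experiments, duplicate technical replicates.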
# Klebsiella pneumoniae = assay: Antibiotic activity against Klebsiella pneumoniae LMG 2095 assessed as reduction in bacterial cell growth by measuring resazurin reduction incubated for 6 days by fluorescence microplate based assay; type: functional; conditions: LMG 2095, 144 h, time 6 day
# Mycobacterium marinum [4] = assay: in vivo antimycobacterial efficacy in Mycobacterium marinum infected zebrafish larvae assessed as reduction in bacterial burden at 0.25 to 2 micog/ml measured after 2 to 4 days off post infection; type: functional, organism-based; conditions: time 2-4 day
# [5] = Toxicity in noninfected zebrafish larvae assessed as larval development; design: species or system Danio rerio; conditions: in vivo
# [6] = system: Mycobacterium tuberculosis; assay: Bactericidal activity against Non-replicating Mycobacterium tuberculosis ss18b-lux assessed as decrease in colony forming unit measured at 4.8 uM after 1 weeks; type: functional
# How it was run: (§3)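 Streptomycin-dependent 18b-lux starved of streptomycin for 14 days (OD600 reset to 0.2 on days 7 and 13) to become non-replicating. Diluted to OD600 0.15 on dispensed compound and held at 37°C. On day 7, active wells plated on 7H11-OADC with 50 µg/mL streptomycin and incubated up to 8 weeks for cfu.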
# [7] = system: Mycobacterium tuberculosis; assay: Bactericidal activity against replicating Mycobacterium tuberculosis H37Rv assessed as reduction in colony forming unit measured at 2 to 4 times of MIC after 1 to 2 weeks; type: functional; conditions: time 1-2 weeks
# How it was run: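 Mid-log H37Rv in 7H9-GTy-OADC diluted to OD600 0.02 (~1×10⁶ cfu/mL) and exposed to compound in 96-well replica plates for 1 or 2 weeks. For the 3 lowest concentrations without visible growth, serial 10-fold dilutions plated on 7H11-OADC and cfu counted over 6 weeks at 37°C. Four independent experiments; log10 cfu/mL ± SD.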
# [8] = system: Mycolicibacterium smegmatis; assay: Antibiotic activity against Mycobacterium smegmatis mc2155 assessed as reduction in bacterial cell growth by measuring resazurin reduction incubated for 6 days by fluorescence microplate based assay; type: functional; conditions: mc2155, 144 h, time 6 day
# [9] = Octanol/PBS partition coefficient, logD of compound at pH 7.4 measured after 2 hrs by shake flask method; type: physicochemical; conditions: octanol/water, pH 7.4, 2 h
# How it was run: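 A 10 mM DMSO stock was diluted 50-fold into 1:1 octanol:PBS pH 7.4 and shaken gently for 2 h at room temperature. Each phase was diluted 50-fold in MeOH and quantified by LC-MS/MS. LogD = log of the octanol/PBS concentration ratio from mass signals. Run in triplicate.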
# Acinetobacter baumannii = assay: Antibiotic activity against Acinetobacter baumannii LMG-17978 assessed as reduction in bacterial cell growth by measuring resazurin reduction incubated for 6 days by fluorescence microplate based assay; type: functional; conditions: LMG-17978, 144 h, time 6 day
# [10] = system: Mycobacterium tuberculosis; assay: Bactericidal activity against Non-replicating Mycobacterium tuberculosis ss18b-lux assessed as bacterial killing by measuring CFU after 1 week; type: functional, organism-based; conditions: time 1.0 weeks, DDE = dose-dependent effect; how it was run: as §3
# [11] = system: Mycobacterium tuberculosis; assay: Inhibition of Ndh2 in Mycobacterium tuberculosis assessed as decrease in ATP concentration measured after 24 hrs; conditions: DDE = dose-dependent effect
# How it was run: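 Log-phase H37Rv diluted to OD600 0.01 in complete 7H9 and exposed in 96-well plates to compound added from a 100× DMSO stock, at 37°C. ATP measured with BacTiter-Glo luminescence after 4 and 24 h; three independent experiments.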
# Mycobacterium marinum [12] = assay: In vivo antimycobacterial efficacy in Mycobacterium marinum expressing Wasabi infected zebrafish larvae assessed as prolongation of survival time at 4.8 uM treated for 4 days after 1 day post infection; type: functional; conditions: time 4 day
# Bacillus subtilis = assay: Antibiotic activity against Bacillus subtilis ATCC6633 assessed as reduction in bacterial cell growth by measuring resazurin reduction incubated for 6 days by fluorescence microplate based assay; type: functional; conditions: ATCC6633, 144 h, time 6 day
# [13] = Toxicity in noninfected zebrafish larvae assessed as toxic effect; design: species or system Danio rerio; conditions: in vivo
# Pseudomonas aeruginosa = assay: Antibiotic activity against Pseudomonas aeruginosa POA1 assessed as reduction in bacterial cell growth by measuring resazurin reduction incubated for 6 days by fluorescence microplate based assay; type: functional; conditions: POA1, 144 h, time 6 day
# Escherichia coli [14] = assay: Antibiotic activity against Escherichia coli BW25113 assessed as reduction in bacterial cell growth by measuring resazurin reduction incubated for 6 days by fluorescence microplate based assay; type: functional; conditions: BW25113, 144 h, time 6 day; how it was run: as §1
# Mycobacterium marinum [15] = assay: In vivo antimycobacterial efficacy in Mycobacterium marinum expressing Wasabi infected zebrafish larvae assessed as prevention of bacterial load using fluorescence pixel count determination at 0.5 ug/ml treated for 2 to 4 days after 1 day post infection; type: functional, organism-based; conditions: dose 0.5 µg/ml, time 2-4 day; how it was run: as §2
# [16] = Metabolic stability in mouse liver microsomes; type: ADME, Microsome
# [17] = system: Mycobacteroides abscessus; assay: Antibiotic activity against Mycobacterium abscessus CIP104536, Rough variant assessed as reduction in bacterial cell growth by measuring resazurin reduction incubated for 6 days by fluorescence microplate based assay; type: functional; conditions: 144 h, time 6 day
# Escherichia coli [18] = assay: Antibiotic activity against Escherichia coli deltatolC BW25113 deltatolC assessed as reduction in bacterial cell growth by measuring resazurin reduction incubated for 6 days by fluorescence microplate based assay; type: functional; conditions: 144 h, time 6 day; how it was run: as §1
# [19] = system: Mycobacterium tuberculosis; assay: Antibiotic activity against Mycobacterium tuberculosis H37Rv assessed as reduction in bacterial cell growth by measuring resazurin reduction incubated for 6 days by fluorescence microplate based assay; type: functional; conditions: 144 h, time 6 day
# [20] = system: Mycobacterium tuberculosis; assay: Bactericidal activity against Non-replicating Mycobacterium tuberculosis ss18b-lux model assessed as decrease in luminescence at 10 to 10000 nM; type: functional, organism-based; conditions: dose 10-10000 nM, TDE = time-dependent effect
# How it was run: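 Non-replicating streptomycin-starved 18b-lux (14-day starvation) diluted to OD600 0.15 in white 96-well plates with compound and incubated at 37°C. Luminescence read on days 1, 2, 5 and 7 and expressed relative to no-antibiotic controls (n ≥ 3).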
# [21] = system: Mycobacterium tuberculosis; assay: Antimycobacterial activity against Mycobacterium tuberculosis H37Rv infected in human A-THP1 macrophages assessed as viability of infected macrophages incubated for 96 hrs by fluorescence microplate assay; type: functional, organism-based
# How it was run: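 THP-1 cells differentiated with 50 ng/mL PMA for 72 h, infected with log-phase H37Rv (MOI 10, 2 h), and extracellular bacteria killed with 50 µg/mL amikacin for 1 h. Cells detached and seeded at 5×10⁵/mL in RPMI-10% FBS with PMA onto pre-dispensed compound, 96 h at 37°C, 5% CO₂. Macrophage viability by 0.05% resazurin fluorescence.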
# Mycobacterium marinum [22] = assay: In vivo antimycobacterial efficacy in Mycobacterium marinum expressing Wasabi infected zebrafish larvae assessed as prolongation of survival treated for 4 days after 1 day post infection; type: functional, organism-based; conditions: dose 0.3-1.2 µM, time 4.0 day, DDE = dose-dependent effect; how it was run: as §2
# Mycobacterium marinum [23] = assay: Antibiotic activity against Mycobacterium marinum M strain assessed as reduction in bacterial cell growth by measuring resazurin reduction incubated for 6 days by fluorescence microplate based assay; type: functional; conditions: 144 h, time 6 day
# Mycobacterium marinum [24] = assay: In vivo antimycobacterial efficacy in Mycobacterium marinum expressing Wasabi infected zebrafish larvae assessed as prevention of bacterial infection foci at 0.25 to 2 ug/ml treated for 2 to 4 days after 1 day post infection; type: functional, organism-based; conditions: dose 0.25-2 µg/ml, time 2-4 day; how it was run: as §2
# [25] = system: Mycobacteroides abscessus; assay: Antibiotic activity against Mycobacterium abscessus CIP104536, Smooth variant assessed as reduction in bacterial cell growth by measuring resazurin reduction incubated for 6 days by fluorescence microplate based assay; type: functional; conditions: 144 h, time 6 day
# [26] = biological target: T1, Type II NADH:quinone oxidoreductase NdhA (Mycobacterium tuberculosis, UniProt P95200); assay: Inhibition of Mycobacterium smegmatis MC2 155 recombinant ndhA assessed as rate of NADH oxidation in the presence of an electron acceptor menadione; design: species or system Mycolicibacterium smegmatis
# T1 sequence (P95200 whole entry): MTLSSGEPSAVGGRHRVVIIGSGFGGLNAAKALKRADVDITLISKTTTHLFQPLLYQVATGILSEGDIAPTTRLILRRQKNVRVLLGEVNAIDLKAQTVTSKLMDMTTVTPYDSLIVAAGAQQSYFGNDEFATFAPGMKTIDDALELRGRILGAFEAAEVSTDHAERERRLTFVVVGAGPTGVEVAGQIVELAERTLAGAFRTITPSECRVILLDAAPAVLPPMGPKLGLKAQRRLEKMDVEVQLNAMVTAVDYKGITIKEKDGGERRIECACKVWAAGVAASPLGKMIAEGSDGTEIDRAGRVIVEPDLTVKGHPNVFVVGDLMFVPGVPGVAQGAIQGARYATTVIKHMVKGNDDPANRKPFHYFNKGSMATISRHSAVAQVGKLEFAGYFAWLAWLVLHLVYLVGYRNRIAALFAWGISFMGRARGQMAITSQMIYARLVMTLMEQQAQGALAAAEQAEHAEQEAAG
# [27] = biological target: Type II NADH:quinone oxidoreductase Ndh (Mycobacterium tuberculosis, UniProt P95160); assay: Inhibition of Mycobacterium tuberculosis recombinant type II NADH dehydrogenase ndh expressed in Escherichia coli assessed as rate of NADH oxidation in the presence of an electron acceptor menadione
# How it was run: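 Purified N-terminal MBP-tagged Mtb Ndh (Rv1854c) expressed in E. coli, 70 nM, with 500 µM NADH in 50 mM HEPES pH 7.1 (K₂HPO₄). Compound pre-incubated 15 min at 25°C, reaction started with 100 µM menadione. NADH oxidation followed at 340 nm every 60 s. Rate taken from linear slope; IC50 is the mean ± SD of at least 3 independent experiments.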
# Chain of Type II NADH:quinone oxidoreductase Ndh (P95160 whole entry): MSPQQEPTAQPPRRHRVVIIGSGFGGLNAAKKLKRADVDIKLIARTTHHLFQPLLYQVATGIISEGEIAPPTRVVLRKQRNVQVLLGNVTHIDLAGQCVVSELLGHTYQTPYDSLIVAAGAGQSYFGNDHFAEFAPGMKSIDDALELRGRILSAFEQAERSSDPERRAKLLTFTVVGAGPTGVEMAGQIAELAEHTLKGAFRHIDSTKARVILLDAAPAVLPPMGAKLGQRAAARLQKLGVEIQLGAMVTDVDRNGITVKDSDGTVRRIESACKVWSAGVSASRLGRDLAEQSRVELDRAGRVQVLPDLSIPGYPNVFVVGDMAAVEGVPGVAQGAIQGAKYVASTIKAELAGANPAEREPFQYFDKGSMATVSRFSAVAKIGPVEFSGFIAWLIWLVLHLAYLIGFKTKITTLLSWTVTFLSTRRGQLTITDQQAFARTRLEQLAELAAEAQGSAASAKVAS
smiles,measurement,setting,value
C[C@H]1CO[C@]23CCN(Cc4ccccc4)C[C@H]2CCC(=O)N13,MIC98,[1],>100 µM
CC(C)[C@H]1CO[C@]23CCN(Cc4ccc(OC(F)(F)F)cc4)C[C@H]2CCC(=O)N13,MIC,Staphylococcus aureus,> 100 µM
same,MIC,Mycobacterium avium,0.38 µM
same,MIC98,[1],0.13 µM
same,Activity,Mycobacterium marinum [2],Active
same,inhibition,[3],Active
same,MIC,Klebsiella pneumoniae,> 100 µM
same,Activity,Mycobacterium marinum [4],Active
same,Activity,[5],Non-Toxic
same,Activity,[6],1 log10CFU
same,Activity,[7],0.8 log10CFU
same,MIC,[8],1.3 µM
same,logD,[9],3.9
same,MIC,Acinetobacter baumannii,> 100 µM
same,Activity,[10],Dde
same,inhibition,[11],Dde
same,Time,Mycobacterium marinum [12],3 days
same,MIC,Bacillus subtilis,> 100 µM
same,Activity,[13],Non-Toxic
same,MIC,Pseudomonas aeruginosa,> 100 µM
same,MIC,Escherichia coli [14],> 100 µM
same,Activity,Mycobacterium marinum [15],Active
same,Drug metabolism,[16],Metabolite_Detected
same,MIC,[17],8.1 µM
same,MIC,Escherichia coli [18],100 µM
same,MIC,[19],0.13 µM
same,Activity,[20],Tde
same,IC50,[21],360 nM
same,Activity,Mycobacterium marinum [22],Dde
same,MIC,Mycobacterium marinum [23],0.16 µM
same,Activity,Mycobacterium marinum [24],Active
same,MIC,[25],8.1 µM
CC(C)[C@H]1CO[C@]23CCN(Cc4ccc(Cl)cc4)C[C@H]2CCC(=O)N13,MIC98,[1],0.25 µM
same,IC50,[26],96 nM
same,IC50,[27],28 nM
NNC(=O)c1ccncc1 [ISONIAZID],IC50,[21],204 nM
CC(C)[C@H]1CO[C@]23CCN(Cc4ccc(C(F)(F)F)nc4)C[C@H]2CCC(=O)N13,MIC98,[1],0.59 µM
same,Activity,Mycobacterium marinum [4],Active
same,Activity,[5],Non-Toxic
same,logD,[9],2.7
same,Time,Mycobacterium marinum [12],3 days
same,Activity,[13],Non-Toxic
same,IC50,[26],330 nM
same,IC50,[27],32 nM
same,IC50,[21],2400 nM
same,Activity,Mycobacterium marinum [22],Dde
